Laboratory results reported in ChEMBL document CHEMBL1153389, “Identification of novel antibacterial peptides by chemoinformatics and machine learning” (2009).

Assays:
Type in all cases: functional
Enterobacter cloacae = experiment: Antimicrobial activity against class C chromosomal beta lactamase expressing Enterobacter cloacae 218R after overnight incubation by broth microdilution method
Procedure, shortened: (§1)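 Modified broth microdilution. Peptides are serially diluted in 0.01% acetic acid with 0.2% BSA at 10-fold the final concentration, then added to MH medium in polypropylene plates. Bacteria from an overnight culture are added to a final (2-7) × 10^5 CFU/mL. Plates are incubated overnight at 37 °C. MIC is the lowest concentration with no visible growth.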

Pseudomonas aeruginosa [1] = experiment: Antimicrobial activity against Pseudomonas aeruginosa H1030 after overnight incubation by broth microdilution method
Procedure, shortened: (§2)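 Modified broth microdilution in polypropylene 96-well plates with Mueller-Hinton (MH) medium. Bulk-synthesized peptides were serially diluted at 10-fold final strength in 0.01% acetic acid with 0.2% BSA, then added 1:10 to MH. Inoculum came from an overnight culture at a final (2-7) × 10^5 CFU/mL. Plates were incubated overnight at 37 °C. MIC was the lowest concentration with no visible growth.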

Klebsiella pneumoniae [2] = experiment: Antimicrobial activity against extended-spectrum beta-lactamase-resistant Klebsiella pneumoniae 63575 after overnight incubation by broth microdilution method; procedure, shortened: as §2
Enterococcus faecium [3] = experiment: Antimicrobial activity against vancomycin-resistant Enterococcus faecium t62764(VanB) isolate after overnight incubation by broth microdilution method; procedure, shortened: as §2
Enterococcus faecium [4] = experiment: Antimicrobial activity against vancomycin-resistant Enterococcus faecium mic80(VanA) isolate after overnight incubation by broth microdilution method; procedure, shortened: as §2
Enterococcus faecalis [5] = experiment: Antimicrobial activity against vancomycin-resistant Enterococcus faecalis f43559 (VanB) isolate after overnight incubation by broth microdilution method; procedure, shortened: as §2
Enterococcus faecalis [6] = experiment: Antimicrobial activity against vancomycin-resistant Enterococcus faecalis w6190(VanA) isolate after overnight incubation by broth microdilution method; procedure, shortened: as §2
Escherichia coli [7] = experiment: Antimicrobial activity against extended-spectrum beta-lactamase producing Escherichia coli 64771 after overnight incubation by broth microdilution method; procedure, shortened: as §1
Escherichia coli [8] = experiment: Antimicrobial activity against extended-spectrum beta-lactamase producing Escherichia coli 63103 after overnight incubation by broth microdilution method; procedure, shortened: as §1
Klebsiella pneumoniae [9] = experiment: Antimicrobial activity against extended-spectrum beta-lactamase-resistant Klebsiella pneumoniae 61962 after overnight incubation by broth microdilution method; procedure, shortened: as §2
Pseudomonas aeruginosa [10] = experiment: Antimicrobial activity against Pseudomonas aeruginosa H1001 expressing luciferase gene assessed as ratio antimicrobial IC50 for drug to Bac2A peptide by luminescence assay
Procedure, shortened: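 Peptides are made by SPOT synthesis on cellulose, cleaved, and the spots placed in plate wells. Overnight P. aeruginosa H1001 (fliC::luxCDABE) is diluted 1:500 in 100 mM Tris-HCl pH 7.3 with 20 mM glucose and added to the wells. After 30 min, serial dilutions (8 rows) are made. Luminescence is read at 4 h. IC50 is taken from a sigmoid fit and expressed relative to Bac2A run in the same series.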

Pseudomonas aeruginosa [11] = experiment: Antimicrobial activity against Pseudomonas aeruginosa H103 after overnight incubation by broth microdilution method; procedure, shortened: as §1
[12] = tested on: Stenotrophomonas maltophilia; experiment: Antimicrobial activity against Pseudomonas maltophilia ATCC 13637 after overnight incubation by broth microdilution method; procedure, shortened: as §1
Staphylococcus aureus [13] = experiment: Antimicrobial activity against methicillin-resistant Staphylococcus aureus C623 after overnight incubation by broth microdilution method; procedure, shortened: as §2
Pseudomonas aeruginosa [14] = experiment: Antimicrobial activity against Pseudomonas aeruginosa LES400 after overnight incubation by broth microdilution method; procedure, shortened: as §2
Pseudomonas aeruginosa [15] = experiment: Antimicrobial activity against Pseudomonas aeruginosa H1027 after overnight incubation by broth microdilution method; procedure, shortened: as §1
Enterococcus faecalis [16] = experiment: Antimicrobial activity against Enterococcus faecalis ATCC 29212 after overnight incubation by broth microdilution method; procedure, shortened: as §1
Staphylococcus aureus [17] = experiment: Antimicrobial activity against Staphylococcus aureus ATCC 25923 after overnight incubation by broth microdilution method; procedure, shortened: as §2
Pseudomonas aeruginosa [18] = experiment: Antimicrobial activity against multidrug-resistant Pseudomonas aeruginosa Brazil 213 isolate after overnight incubation by broth microdilution method; procedure, shortened: as §2
Pseudomonas aeruginosa [19] = experiment: Antimicrobial activity against multidrug-resistant Pseudomonas aeruginosa Brazil 9 isolate after overnight incubation by broth microdilution method; procedure, shortened: as §2
Pseudomonas aeruginosa [20] = experiment: Antimicrobial activity against multidrug-resistant Pseudomonas aeruginosa Brazil 198 isolate after overnight incubation by broth microdilution method; procedure, shortened: as §2

| Substance | MIC (Enterobacter cloacae) [µM] | MIC (Pseudomonas aeruginosa [1]) [µM] | MIC (Klebsiella pneumoniae [2]) [µM] | MIC (Enterococcus faecium [3]) [µM] | MIC (Enterococcus faecium [4]) [µM] | MIC (Enterococcus faecalis [5]) [µM] | MIC (Enterococcus faecalis [6]) [µM] | MIC (Escherichia coli [7]) [µM] | MIC (Escherichia coli [8]) [µM] | MIC (Klebsiella pneumoniae [9]) [µM] | Ratio IC50 (Pseudomonas aeruginosa [10]) | MIC (Pseudomonas aeruginosa [11]) [µM] | MIC [12] [µM] | MIC (Staphylococcus aureus [13]) [µM] | MIC (Pseudomonas aeruginosa [14]) [µM] | MIC (Pseudomonas aeruginosa [15]) [µM] | MIC (Enterococcus faecalis [16]) [µM] | MIC (Staphylococcus aureus [17]) [µM] | MIC (Pseudomonas aeruginosa [18]) [µM] | MIC (Pseudomonas aeruginosa [20]) [µM] | further results |
| --- | --- | --- | --- | --- | --- | --- | --- | --- | --- | --- | --- | --- | --- | --- | --- | --- | --- | --- | --- | --- | --- |
| H-AIRRWRIRK-OH | 108 | > 217 | > 217 | 14 | 108 | > 217 | > 217 | 108 | 108 | > 217 | 4.62 | > 217 | 108 | 54 | > 217 | 217 | > 217 | 54 |  |  |  |
| H-RRFKFIRWW-OH | 12 | 49 | 49 | 6.1 | 6.1 | 49 | 98 | 12 | 12 | 98 | 0.24 | 6.1 | 0.8 | 6.1 | 12 | 3.1 | 12 | 6.1 | 49 | 49 | MIC (Pseudomonas aeruginosa [19]): 24 µM |
| H-IWWKWRRWV-OH | 6 | 48 | 12 | 3 | 6 | 48 | 48 | 6 | 24 | 96 | 0.29 | 6 | 1.5 | 3 | 12 | 6 | 24 | 3 | 48 | 12 | MIC (Pseudomonas aeruginosa [19]): 48 µM |
| H-AVWKFVKRV-OH | > 240 | > 240 | > 240 | 120 | 120 | > 240 | > 240 | 120 | 240 | > 240 | 8.18 | 240 | 60 | 240 | 240 | 120 | > 240 | 240 |  | 240 |  |
| H-RLARIVVIRVAR-OH | 24 | 95 | 192 | 3 | 12 | 48 | 48 | 24 | 24 | 192 |  | 48 | 3 | 24 | 95 | 12 | 12 | 24 | 192 | 95 | MIC (Pseudomonas aeruginosa [19]): 192 µM |
| H-VVLKIVRRF-OH | 241 | > 241 | > 241 | 60 | 241 | > 241 | > 241 | 241 | > 241 | > 241 | 25 | > 241 | 60 | 241 | > 241 | 241 | 241 | 241 |  |  |  |
| H-RKRLKWWIY-OH | 13 | 50 | 50 | 3.2 | 13 | 202 | > 202 | 6.3 | 6.3 | > 202 | 0.18 | 25 | 3.2 | 6.3 | 50 | 6.3 | 50 | 6.3 | 50 | 50 | MIC (Pseudomonas aeruginosa [19]): 50 µM |
| H-KWKIFRRWW-OH | 6 | 48 | 97 | 6.1 | 24 | 97 | 97 | 12 | 24 | 194 | 0.16 | 12 | 1.5 | 3.1 | 12 | 3.1 | 24 | 3.1 | 48 | 24 | MIC (Pseudomonas aeruginosa [19]): 24 µM |
| H-KRIMKLKMR-OH | > 226 | > 226 | > 226 | > 226 | > 226 | > 226 | > 226 | > 226 | > 226 | > 226 | 6.5 | > 226 | > 226 | > 226 | > 226 | > 226 | > 226 | > 226 |  |  |  |
| H-AWRFKNIRK-OH | > 223 | > 223 | > 223 | 223 | > 223 | > 223 | > 223 | 223 | > 223 | > 223 | 9.2 | > 223 | > 223 | > 223 | > 223 | 111 | > 223 | 223 |  |  |  |
